Assay results published in ChEMBL document CHEMBL3407348, “Antileishmanial activity of quinazoline derivatives: synthesis, docking screens, molecular dynamic simulations and electrochemical studies” (Eur J Med Chem, 2015).
Values after ≈ are worked out from the molar mass of the structure shown.

Assays:
Leishmania mexicana [1] = assay: Antiparasitic activity against Leishmania mexicana MHOM/BZ/61/M379 assessed as oxygen consumption at 5.74 mM during 1 hr by fluorescence assay (reference value: 100%); assay type: functional
Procedure, shortened: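 Promastigotes (5 × 10⁶) were placed in microplate wells containing an oxygen-sensitive fluorophore with the test agent for 1 or 2 h. Oxygen consumption was read as fluorescence on a plate reader and expressed relative to untreated parasites (100%). Sodium cyanide served as the mitochondrial-damage control and dithionite as the oxygen-abolition control. Run in triplicate, with at least four independent experiments.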

physchem = settings: phosphate buffered saline, pH 7.4
Pteridine reductase 1 = biological target: T1, Pteridine reductase 1 (Leishmania major, UniProt Q01782)
T1 sequence (Q01782 whole entry): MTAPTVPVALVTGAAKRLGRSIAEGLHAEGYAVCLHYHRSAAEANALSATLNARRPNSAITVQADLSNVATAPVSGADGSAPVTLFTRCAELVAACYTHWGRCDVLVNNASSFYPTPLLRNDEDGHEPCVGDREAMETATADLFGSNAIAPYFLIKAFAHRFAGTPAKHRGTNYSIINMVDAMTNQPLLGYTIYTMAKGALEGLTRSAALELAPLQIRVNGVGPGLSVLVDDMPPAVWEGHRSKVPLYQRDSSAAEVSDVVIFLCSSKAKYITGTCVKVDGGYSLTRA

[2] = biological target: Bifunctional dihydrofolate reductase-thymidylate synthase (Leishmania major, UniProt P07382); assay: Binding affinity to Leishmania major DHFR
Bifunctional dihydrofolate reductase-thymidylate synthase, sequence (P07382 whole entry): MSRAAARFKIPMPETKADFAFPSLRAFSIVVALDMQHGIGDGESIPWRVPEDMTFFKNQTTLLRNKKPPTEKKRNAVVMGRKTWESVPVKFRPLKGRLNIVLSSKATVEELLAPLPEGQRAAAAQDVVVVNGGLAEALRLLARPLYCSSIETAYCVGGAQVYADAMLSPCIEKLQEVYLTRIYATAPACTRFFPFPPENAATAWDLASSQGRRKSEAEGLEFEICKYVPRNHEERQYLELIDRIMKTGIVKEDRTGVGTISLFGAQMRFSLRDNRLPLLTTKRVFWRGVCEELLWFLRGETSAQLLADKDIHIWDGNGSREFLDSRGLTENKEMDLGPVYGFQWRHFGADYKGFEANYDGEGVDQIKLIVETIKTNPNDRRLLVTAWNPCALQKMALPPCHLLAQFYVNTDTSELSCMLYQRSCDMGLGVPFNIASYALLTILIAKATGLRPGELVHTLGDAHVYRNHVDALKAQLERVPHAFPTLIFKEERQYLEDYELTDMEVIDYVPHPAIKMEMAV

Leishmania mexicana [3] = assay: Antiparasitic activity against promastigote form of Leishmania mexicana MHOM/BZ/61/M379 at 100 uM after 24 hrs by haemocytometer; assay type: functional; settings: for inhibition at 100 µM: MHOM/BZ/61/M379, 72 h, in the assay text read “72 hrs” for “24 hrs”
Procedure, shortened: (§1)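 Promastigotes were grown in DMEM with L-glutamine and 4,500 mg/L glucose, without bicarbonate, plus 10% fetal calf serum. Serial compound dilutions (1:10 compound:medium) were mixed with an equal volume of 2 × 10⁶ parasites/mL at 26 °C. Parasites were counted by hemacytometer in triplicate. Growth inhibition was expressed as a percentage of the no-drug control, with 100 µM used for the initial screen.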

[4] = Retention time of the compound; assay type: physicochemical
Procedure, shortened: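 Reverse-phase HPLC on an RP-amide column (150 × 4.6 mm, 5 µm) with guard column. Mobile phase was 10 mM phosphate buffer pH 3.3 and acetonitrile (60:40 v/v) at 1.00 mL/min and 30 °C, with an 8 min run. UV detection at 240 and 272 nm.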

in vitro = settings: mouse, L929 cells
Leishmania mexicana [5] = settings: MHOM/BZ/61/M379, 100 uM
Leishmania mexicana [6] = settings: MHOM/BZ/61/M379, 100 uM; remark: listed apart in the source
Leishmania mexicana [7] = assay: Antiparasitic activity against promastigote form of Leishmania mexicana MHOM/BZ/61/M379 after 72 hrs by haemocytometer; settings: MHOM/BZ/61/M379, 72 h
Leishmania mexicana [8] = assay: Antiparasitic activity against promastigote form of Leishmania mexicana MHOM/BZ/61/M379 after 24 hrs by haemocytometer; assay type: functional, organism-based; procedure, shortened: as §1

| Compound | solubility (physchem) | Kd (Pteridine reductase 1) | Kd [2] | inhibition at 100 µM (Leishmania mexicana [3]) | Retention_time [4] | IC50 (Leishmania mexicana [7]) | other results |
| --- | --- | --- | --- | --- | --- | --- | --- |
| O=S([O-])S(=O)[O-].[Na+].[Na+] |  |  |  |  |  |  | Activity (Leishmania mexicana [1]): 175.9% |
| Nc1ccc2nc(N)nc(N)c2c1 [QUINAZOLINE-2,4,6-TRIAMINE] | > 9000 µg/mL | 58.8 µM | 84 µM | 0% |  |  |  |
| Nc1nc(N)c2cc(NCCn3c(C(F)(F)F)nc4cc(Cl)c(Cl)cc43)ccc2n1 | 510 µg/mL (≈ 1120 µM) |  | 0.752 µM | 0% | 3.188 min |  |  |
| Nc1nc(N)c2cc([N+](=O)[O-])ccc2n1 |  | 0.261 µM | 15.8 µM |  |  |  |  |
| CC1CS(=O)(=O)CCN1/N=C/c1ccc([N+](=O)[O-])o1 (stereo unspecified) [NIFURTIMOX] |  |  |  |  |  |  | viability at 48 h, 100 µM (in vitro): 42% |
| COc1cc(Cc2cnc(N)nc2N)cc(OC)c1OC [TRIMETHOPRIM] |  |  |  | 30% |  | > 100 µM | survival (Leishmania mexicana [5]): 100%; survival (Leishmania mexicana [6]): 70% |
| MEGLUMINE ANTIMONATE [listing 1 of 2 here] |  |  |  |  |  |  | inhibition (Leishmania mexicana [3]): 100% |
| Nc1nc(N)c2cc(NCc3ccc([N+](=O)[O-])cc3)ccc2n1 |  | 1.43 µM | 0.241 µM | 20% | 3.841 min | > 100 µM |  |
| Nc1nc(N)c2cc(NCc3ccc(O)cc3)ccc2n1 | 380 µg/mL (≈ 1350 µM) | 2.4 µM | 1.02 µM | 0% | 3.081 min |  |  |
| CCc1nc(N)nc(N)c1-c1ccc(Cl)cc1 [PYRIMETHAMINE] |  |  |  | 50% |  | 100 µM |  |
| COc1ccc(CNc2ccc3nc(N)nc(N)c3c2)cc1 | 250 µg/mL (≈ 846 µM) | 2.85 µM | 1.58 µM | 100% | 3.081 min | 14.6 µM |  |
| MEGLUMINE ANTIMONATE [listing 2 of 2 here] |  |  |  |  |  |  | IC50 (Leishmania mexicana [8]): 183 µM |
